Source: PubChem (several laboratories)
HCV NS3 hel inh: inhibitors of HCV NS3 helicase, primary screen, biochemical, Cy5 molecular beacon fluorescence; NS3 helicase DNA unwinding; 290,000 tested, 0.56% active; inhibition, % at 10.9 µM; Hepatitis C virus NS3 helicase;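 active = inhibition above the mean of all tested compounds plus 3 SD, set per campaign, cut at about 35% in these data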;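 also: 0% = DMSO wells and 100% = thioflavine S control wells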
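Test system: hepatitis C virus NS3 helicase domain fragment enzyme. Also added: annealed dual-labelled DNA beacon duplex, ATP-started. Timing: 60 min unwinding reaction at 25 °C after ATP addition. Technique: Cy5 fluorescence. Measure: % inhibition of unwinding.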
ABHD5-PLIN5 inh: ABHD5-PLIN5 interaction inhibitors, primary screen, cell lysate, split luciferase complementation, luminescence. Perilipin-5 (Homo sapiens) + 1-acylglycerol-3-phosphate O-acyltransferase ABHD5 (Homo …. Split G. princeps luciferase complementation, 4 h. inhibition, % at 4 µM. 360,000 tested, 0.78% active. AID 602281, 2012;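 active = inhibition above the mean inhibition across every tested compound plus 3 SD, cut at about 22% in these data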;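 also: 0% = DMSO only wells and the 100% control is not disclosed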
HCV core dimer: inhibitors of HCV core protein dimerization, primary screen, biochemical, TR-FRET, high-throughput. TR-FRET GST/Flag-core106 dimerization, 1536-well. inhibition, % at 5 µM. 300,000 tested, 0.33% active;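 active = inhibition above the mean of all tested compounds plus 3 SD, set per screening campaign, cut at about 45% in these data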
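System: GST/Flag-tagged HCV core106 proteins. Incubation: compound-protein-antibody incubation 4 h at 22.5 °C. Technique: HTRF with 340 nm excitation, 617/671 nm emission. Medium: KF-containing HEPES buffer, pH 7.45, DTT, CHAPS, BSA. Read-out: inhibition (%) from 671 over 617 nm ratio. Also added: Eu(K)-anti-GST 90 ng/mL plus XL665-anti-Flag 1 µg/mL.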
APOBEC3A inh: APOBEC3A ssDNA deaminase inhibitors, primary screen, selectivity assay for APOBEC3G inhibitor project, biochemical, FAM/TAMRA oligo cleavage fluorescence; 330,000 tested, 0.41% active; inhibition, % at 20 µM; recombinant A3A, FAM/TAMRA ssDNA deamination fluorescence;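 active = at least 40% inhibition at 20 µM here, with at most 30% in a related deaminase screen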;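 also: plate controls were A3A with DMSO for no effect and wells lacking A3A enzyme for full effect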
A3G deaminase: APOBEC3G DNA deaminase inhibitors, primary screen, biochemical, fluorescence, single-stranded DNA substrate, uHTS; DNA dC->dU-editing enzyme APOBEC-3G (Homo sapiens), Q9HC16; recombinant A3G, ssDNA deamination FAM/TAMRA fluorescence; inhibition, % at 20 µM; 330,000 tested, 0.28% active;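 active = inhibition of at least 40% at 20 µM, with no more than 30% in the related APOBEC3A deaminase screen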;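 also: plate controls were DMSO wells with A3G for no effect and wells lacking A3G enzyme for full effect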
Target sequence (Q9HC16 whole entry, looked up): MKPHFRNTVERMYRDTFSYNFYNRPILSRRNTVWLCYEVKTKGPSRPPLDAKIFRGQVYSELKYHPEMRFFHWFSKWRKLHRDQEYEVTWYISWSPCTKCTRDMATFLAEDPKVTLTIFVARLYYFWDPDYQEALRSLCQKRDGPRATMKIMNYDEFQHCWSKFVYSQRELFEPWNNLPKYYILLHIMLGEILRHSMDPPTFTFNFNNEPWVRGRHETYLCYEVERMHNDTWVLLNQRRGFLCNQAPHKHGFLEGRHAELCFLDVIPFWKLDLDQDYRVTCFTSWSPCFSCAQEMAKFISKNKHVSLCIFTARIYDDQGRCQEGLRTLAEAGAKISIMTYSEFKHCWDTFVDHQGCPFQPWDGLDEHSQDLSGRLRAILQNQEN
PRMT1 FP inh: PRMT1 methyltransferase inhibitors, primary screen, biochemical, fluorescence polarization. Protein arginine N-methyltransferase 1 (Homo sapiens), Q99873. recombinant PRMT1, activity-based probe fluorescence polarization. inhibition, % at 2.79 µM. 370,000 tested, 1.3% active;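 active = inhibition above about 21% made by adding two undisclosed values, limit read from the data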
ABHD5 PLIN5 conf: ABHD5-PLIN5 interaction inhibitors, confirmation, biochemical, luminescence; shares compounds with ABHD5-PLIN5 inh; inhibition, % at 4 µM; 2,200 tested, 67% active; AID 651612, 2012; in the data active = inhibition above about 23%;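 also: 0% = DMSO vehicle wells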
HNF4 counter: HNF4 dimerization inhibitors, counter-screen for ABHD5-PLIN5 interaction inhibitor project, biochemical, split-luciferase complementation, luminescence. shares compounds with ABHD5-PLIN5 inh. inhibition, % at 4 µM. 2,200 tested, 77% active. AID 651674, 2012;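 active = mean inhibition across replicate wells exceeding the computed hit threshold, cut at about 13% in these data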;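 also: light from luciferase halves that rejoin when HNF4 fusion proteins dimerize; 0% = DMSO only wells and the 100% control is not given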
Active calls of the source: *; / = not tested or not shown. Rows were chosen to be rich in hits. Some 2.9% of all compounds tested hit in one or more screens of this group.

SMILES	HCV NS3 hel inh	ABHD5-PLIN5 inh	HCV core dimer	APOBEC3A inh	A3G deaminase	PRMT1 FP inh	ABHD5 PLIN5 conf	HNF4 counter
C#CCOCCOCCOCCNc1nc(N2CCN(C(=O)CCCCCCCCCCNC(=O)[C@H](CCCCN)n3cc(CCO)nn3)CC2)nc(N2CCN(C(=O)CCCCCCCCCCNC(=O)[C@@H]([C@H](C)O)n3cc(C)nn3)CC2)n1	/	45*	-8	-3	-8	/	29*	13*
COc1cc2c(cc1OC)C(=O)C(Br)CC2 (centres undefined)	/	82*	/	/	/	/	5	16*
O=C(CC1CCCC1)N[C@H](C(=O)N1CCC[C@H]1C(=O)NC1CCCC1)c1ccccc1	/	/	/	/	/	0	/	/
Cc1ccc(C(=O)C(C(=O)/C=C/c2ccccc2)=C2SCCCS2)cc1	-10	31*	2	-3	-3	2	66*	50*
Nc1ccc(C(=O)OCc2nc3ccccc3s2)cc1	-11	-2	0	2	-4	-4	/	/
Cc1ccc(C(=O)CC(SCC(=O)O)c2ccc([N+](=O)[O-])cc2)cc1 (centres undefined)	-9	11	3	1	-1	4	/	/
COc1ccc(CCNC(=O)c2cc(S(=O)(=O)N3CCOCC3)cn2C)cc1OC	-1	11	-1	-1	-12	-3	/	/
COc1ccc(C2CC(c3cccs3)=Nc3ccccc3S2)cc1 (centres undefined)	3	60*	2	-5	-5	83*	-4	-11
Cc1c(Cl)cccc1NC(=O)CSc1nc(=O)n(CCCN2CCOCC2)c2c1CCCC2	/	0	/	/	/	1	/	/
O=C(NCc1ccccc1)C(c1ccccc1F)n1c(=O)c(-c2ccco2)nc2ccccc21 (centres undefined)	/	67*	/	/	/	13	69*	32*
NC(=O)COC(=O)c1c2c(nc3ccccc13)CCCCC2	-6	1	6	1	-8	1	/	/
CC(C)(C)OC(=O)NCCc1nnc(SCc2ccccc2Cl)o1	-5	10	3	-1	-3	-3	/	/
CSc1ccc(CN(C)CC(=O)Nc2ccc(NC(C)=O)cc2)cc1	4	102*	-1	3	-9	0	6	4
CCCn1c(CC)nc([N+](=O)[O-])c1S(=O)(=O)c1ccccc1	1	42*	-2	-2	-4	1	50*	54*
O=C(NCCc1nnc2ccc(NCc3ccccc3Cl)nn12)c1ccccc1	7	52*	1	-1	-7	3	6	4
CCCOc1ccccc1-n1sc2c(c1=S)-c1cc(OC)cc3c1N(C(=O)C3=O)C2(C)C	-16	35*	-4	0	-2	0	78*	67*
CC(c1c[nH]c2ccccc12)c1cn(C)c2ccccc12 (centres undefined)	/	/	/	/	/	5	/	/
Cc1nn(-c2ccc(Cl)cn2)c2c1C(=O)CC(C)(C)C2Br (centres undefined)	/	-1	/	/	/	-3	/	/
CCC(=O)Nc1cccc(C(=O)/C=C/c2cccs2)c1	-10	33*	-5	0	-5	6	49*	37*
O=c1[nH]c(C2CCN(S(=O)(=O)c3ccc(F)cc3)CC2)nc2c1nnn2Cc1ccc2c(c1)OCCO2	4	29*	22	-8	-1	10	35*	8
Oc1c(C(Nc2nc3ccccc3s2)c2ccco2)ccc2cccnc12 (centres undefined)	23	45*	17	-4	-1	1	20	14*
C=C1CCc2c([nH]c3ccc(OCC(C)C)cc23)C1=O	1	42*	/	2	4	6	90*	73*
COC(=O)[C@]12C[C@H](CC(=O)NCCCN3CCCC3=O)C(=O)N(Cc3ccc4c(c3)OCO4)C1=C[C@H](C(C)(C)C)O[C@@H]2C	/	/	/	/	/	-2	/	/
